# Laboratory results taken from PubChem BioAssay.
# Active and inactive are the calls of the source.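 Rule for the calls, unless noted: active = viability at or below 30% in both replicate assays; inconclusive = viability at or below 30% in just one of the two assays; inactive = the rest.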
# Experiments:
# [1] = Her2 expression decrease, cell viability multiplex – SKBR3 breast tumor cells, AlphaScreen, ATP viability, primary screen (AID 461;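 active = Her2 level under about 52% in both replicate screens, with viability over 70% of control, limit read from the data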;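 for Her2 level: lower value means less Her2 protein in the cells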;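 for viability: percent of carrier control wells set as 100% viability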); conditions: SKBR3 Her2 protein level, 18-24 h, measured here: SKBR3 viability, ATP luminescence, at 10 µM
# [2] = molecular target: Receptor tyrosine-protein kinase erbB-2 (Homo sapiens) (UniProt P04626); test: as above; conditions: 18-24 h, at 10 µM, stronger effect = lower value
# Receptor tyrosine-protein kinase erbB-2 (Homo sapiens), sequence (P04626 whole entry, looked up): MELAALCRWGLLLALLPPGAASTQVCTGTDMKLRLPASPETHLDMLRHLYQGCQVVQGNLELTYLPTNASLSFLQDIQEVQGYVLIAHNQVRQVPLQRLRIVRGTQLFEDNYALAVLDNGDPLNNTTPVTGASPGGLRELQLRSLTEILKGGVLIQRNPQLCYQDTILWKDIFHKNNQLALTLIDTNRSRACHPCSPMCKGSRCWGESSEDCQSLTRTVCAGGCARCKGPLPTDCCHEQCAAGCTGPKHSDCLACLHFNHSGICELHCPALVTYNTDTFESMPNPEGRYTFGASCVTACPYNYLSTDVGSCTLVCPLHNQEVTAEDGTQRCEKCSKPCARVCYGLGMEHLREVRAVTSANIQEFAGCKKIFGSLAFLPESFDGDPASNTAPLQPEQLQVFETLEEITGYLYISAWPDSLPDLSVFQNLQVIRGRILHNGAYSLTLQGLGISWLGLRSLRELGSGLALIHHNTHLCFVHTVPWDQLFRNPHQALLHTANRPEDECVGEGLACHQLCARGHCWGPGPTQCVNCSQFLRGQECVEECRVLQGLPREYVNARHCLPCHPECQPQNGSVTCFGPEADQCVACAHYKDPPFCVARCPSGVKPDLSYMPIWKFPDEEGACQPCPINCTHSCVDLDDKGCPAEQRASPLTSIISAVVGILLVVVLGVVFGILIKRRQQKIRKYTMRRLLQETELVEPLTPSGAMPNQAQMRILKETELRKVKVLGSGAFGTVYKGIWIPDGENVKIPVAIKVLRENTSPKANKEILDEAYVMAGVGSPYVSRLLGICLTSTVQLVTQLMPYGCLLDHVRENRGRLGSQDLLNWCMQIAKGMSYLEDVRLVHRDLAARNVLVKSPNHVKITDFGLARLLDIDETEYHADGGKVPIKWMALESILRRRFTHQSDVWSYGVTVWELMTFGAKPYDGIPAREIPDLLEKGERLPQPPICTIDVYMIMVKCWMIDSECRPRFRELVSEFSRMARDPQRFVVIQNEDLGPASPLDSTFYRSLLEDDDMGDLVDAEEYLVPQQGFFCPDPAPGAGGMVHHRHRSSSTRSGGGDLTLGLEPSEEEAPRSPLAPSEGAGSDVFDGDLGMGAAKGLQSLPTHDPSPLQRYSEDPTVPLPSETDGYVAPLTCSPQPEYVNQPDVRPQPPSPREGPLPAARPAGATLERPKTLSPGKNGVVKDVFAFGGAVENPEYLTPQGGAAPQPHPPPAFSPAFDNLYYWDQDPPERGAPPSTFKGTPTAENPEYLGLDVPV
# [3] = reduced viability of SK-BR-3 breast cancer cells – cell-based, 24 h, human, pilot screen (AID 572;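 active = viability at or below 10% of carrier control in both of two separate runs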;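 note: compound exposure lasted between 18 and 24 h rather than exactly 24 h; 100% = carrier-treated control wells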); conditions: SK-BR-3 viability, CellTiter-Glo luminescence, at 10 µM, stronger effect = lower value
# [4] = HUVEC growth inhibition – cell-based, human, primary screen (AID 575); conditions: HUVEC proliferation, CellTiter-Glo luminescence, 72 h; at 10 µM; stronger effect = lower value;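 note: 100% = median of untreated cell wells with 0.1% DMSO on each plate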
# Summary of the method: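 Test system: HUVEC primary cells. Quantity: 1250 endothelial cells in each well. Dosing: single-point 10 µM, DMSO 0.1% final. Incubation: 72 h treatment at 37 °C. Measured by: CTG luminescence. Control set: DMSO cell controls and MePR drug controls. Plate: collagen-coated 384-well format.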
# [5] = H69AR cell proliferation blockers – human, duplicate replicates, primary screen (AID 580;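 active = viability at or under a set limit in both replicates, limit being median viability minus 3 SD, cut at about 48% in these data, passing the limit was not always enough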;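 note: 100% = mean luminescence of untreated wells and 0% = no signal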); conditions: H69AR lung tumor cells viability, ATP luminescence, 72 h; at 10 µM; stronger effect = lower value
# [6] = MRP1 drug-resistance reversers in H69AR cells – cell-based, doxorubicin co-treatment, pilot screen (AID 601;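 active = viability loss from added drug above about 55%, and viability with drug at most 40%, in both replicates, limit read from the data, passing the limit was not always enough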); conditions: CellTiter-Glo, 72 h, at 10 µM; for differential viability (reversal): stronger effect = higher value
# [7] = yeast transport mutant growth inhibition pilot in 384-well plates, post-Golgi transport modulator project (AID 636; in the data active = inhibition above about 31%); conditions: absorbance 615 nm, about 18 h, stronger effect = higher value
# [8] = growth suppression of yeast trafficking mutant, preliminary HTS, modulators of trafficking downstream of Golgi apparatus project, 1536-format plate, OD 615 nm (AID 637; in the data active = inhibition above about 30%); conditions: yeast transport mutant growth, absorbance 615 nm, 18 h; stronger effect = higher value
# [9] = H69AR cells + 2 uM doxorubicin, measured here: viability with 2 uM doxorubicin, stronger effect = lower value
# [10] = H69AR cells, compound alone cytotoxicity
Compound,viability [1] [%],Her2 level [2],viability [3],viability [4],viability [5],differential viability (reversal) ([6]; H69AR cells + 2 uM doxorubicin),"viability [6, 9] [%]","viability [6, 10] [%]",inhibition [7],inhibition [8]
CC(C)COC(=O)NCC12C=CC(O1)C1C(=O)N(c3ccc(Cl)cc3)C(=O)C12 (stereo not given),96,99.5% (inactive),96% (inactive),116% (inactive),89.9% (inactive),-2.55% (inactive),92.5,89.9,-6.16% (inactive),-7.3% (inactive)
COC(=O)c1cc(S(=O)(=O)N2CCC(C)CC2)ccc1F,71,104% (inactive),71% (inactive),88.6% (inactive),88.2% (inactive),-1.02% (inactive),89.2,88.2,-3.51% (inactive),2.79% (inactive)
COc1ccccc1N1C(=O)c2ccccc2NC1c1ccncc1 (stereo not given),104,100% (inactive),104% (inactive),101% (inactive),104% (inactive),9.81% (inactive),94,104,-1.51% (inactive),-7.14% (inactive)
O=C1CCc2cc(S(=O)(=O)N3CCC(C(=O)Nc4nccs4)CC3)ccc2N1,98,105% (inactive),98% (inactive),110% (inactive),85.3% (inactive),4.98% (inactive),80.3,85.3,-1.67% (inactive),-1.17% (inactive)
CC(=O)N1C(=O)C2(Nc3ccccc3N2)c2ccccc21,110,95.5% (inactive),110% (inactive),104% (inactive),97.6% (inactive),9.47% (inactive),88.1,97.6,-7.16% (inactive),-9.5% (inactive)
CCC(C)(C(=O)NC1CCCCC1)N(Cc1ccco1)C(=O)c1cnccn1 (stereo not given),82,98% (inactive),82% (inactive),88.7% (inactive),97.5% (inactive),8.25% (inactive),89.2,97.5,-0.78% (inactive),-3.77% (inactive)
CC(n1cnnn1)C12CC3CC(CC(C3)C1)C2 (stereo not given),88.5,96% (inactive),88.5% (inactive),93.4% (inactive),96% (inactive),11.3% (inactive),84.7,96,-1.2% (inactive),1.97% (inactive)
O=C(CS(=O)(=O)c1cn(Cc2ccc(Cl)cc2)c2ccccc12)N1CCCC1,81.5,92% (inactive),81.5% (inactive),88.2% (inactive),79.3% (inactive),-3.04% (inactive),82.3,79.3,-5.2% (inactive),1% (inactive)
O=c1c2ccccc2nc(SCc2cccc(F)c2)n1Cc1ccco1,104,97.5% (inactive),104% (inactive),87.6% (inactive),84.2% (inactive),1.36% (inactive),82.8,84.2,-5.33% (inactive),-0.63% (inactive)
CCOC(=O)c1ccc(NC(=O)CSc2n[nH]c(-c3ccncc3)n2)cc1,87.5,102% (inactive),87.5% (inactive),80% (inactive),87.7% (inactive),-1.68% (inactive),89.4,87.7,-3.11% (inactive),1.27% (inactive)
COC(=O)c1sc(S(=O)(=O)NCc2cccs2)c(C(=O)OC)c1C,84,93% (inactive),84% (inactive),85.8% (inactive),92.3% (inactive),7.38% (inactive),84.9,92.3,-8.24% (inactive),4.26% (inactive)
O=c1c2ccccc2nnn1CSc1nnc2sc3ccccc3n12,95,64% (inactive),95% (inactive),92.8% (inactive),77.5% (inactive),9.79% (inactive),67.7,77.5,-9.04% (inactive),-1.43% (inactive)
CCCC(=O)Nc1nnc(CC(=O)OCC)s1,111,108% (inactive),111% (inactive),113% (inactive),88.1% (inactive),-0.96% (inactive),89,88.1,-2.21% (inactive),-7.14% (inactive)
O=C(NC1CCCCC1)c1ccc(S(=O)(=O)N2CCCCC2)cc1,80.5,108% (inactive),80.5% (inactive),86% (inactive),74.9% (inactive),-29.9% (inactive),105,74.9,4.29% (inactive),-11.4% (inactive)
Cc1cc(=O)n(C)c(=O)n1CCCNc1ccccc1,82,115% (inactive),82% (inactive),83.7% (inactive),99.9% (inactive),11.4% (inactive),88.5,99.9,0% (inactive),-5% (inactive)
Cc1cccc(-n2c(Cc3cc(=O)[nH]c(=O)[nH]3)nnc2SCC(=O)NCc2ccco2)c1,99.5,89.5% (inactive),99.5% (inactive),108% (inactive),111% (inactive),13.9% (inactive),97.1,111,-7.07% (inactive),4.19% (inactive)
COc1ccc(NC(=O)CSc2nnc(-c3ccccc3C)n2C)cc1,96.5,108% (inactive),96.5% (inactive),113% (inactive),100% (inactive),13.8% (inactive),86.4,100,-4.55% (inactive),-5.17% (inactive)
Cc1c(NC(=O)C(C)OC(=O)COc2cccc3c2OC(C)(C)C3)c(=O)n(-c2ccccc2)n1C (stereo not given),112,106% (inactive),112% (inactive),124% (inactive),92% (inactive),-1.3% (inactive),93.3,92,-4.47% (inactive),17.2% (inactive)
O=c1[nH]c(NCc2ccco2)nnc1Cc1ccccc1Cl,96.5,84% (inactive),96.5% (inactive),41.2% (inactive),13.3% (active),-44.5% (inactive),57.8,13.3,-7.67% (inactive),4.92% (inactive)
Cc1ccc(Cn2c(C(=O)NCCCN3CCOCC3)cc3sccc32)cc1,84.5,76.5% (inactive),84.5% (inactive),63.6% (inactive),77.6% (inactive),-3.47% (inactive),81.1,77.6,-3.16% (inactive),-1.27% (inactive)
Cc1ccc(N2CC(C(=O)Nc3nnc(C)s3)CC2=O)cc1 (stereo not given),110,90% (inactive),110% (inactive),86.2% (inactive),106% (inactive),16.4% (inactive),89.9,106,-4.67% (inactive),0.65% (inactive)
COCCn1c(SCC(=O)Nc2sc(C)c(C)c2C#N)nnc1C(C)C,98,92.5% (inactive),98% (inactive),96% (inactive),89.6% (inactive),-3.22% (inactive),92.8,89.6,-0.13% (inactive),-4.35% (inactive)
Cc1ccc(NC(=O)C2CCCN(S(=O)(=O)c3cnc[nH]3)C2)c(Br)c1 (stereo not given),88.5,92% (inactive),88.5% (inactive),88.1% (inactive),101% (inactive),8.17% (inactive),93.3,101,-0.93% (inactive),-1.97% (inactive)
O=C(CS(=O)CC(=O)Nc1cccc2c1CCCC2)Nc1ccc(F)cc1 (stereo not given),114,103% (inactive),114% (inactive),88.3% (inactive),102% (inactive),4.67% (inactive),97.8,102,-6.93% (inactive),4.1% (inactive)
CCCCCCC1/C(=N/O)CCC1C(=O)OC (stereo not given),108,95.5% (inactive),108% (inactive),109% (inactive),83.2% (inactive),-1.02% (inactive),84.2,83.2,-8.44% (inactive),-5.71% (inactive)
O=C(CCSc1ccccc1)N1CCOCC1,94,98.5% (inactive),94% (inactive),96.7% (inactive),93.5% (inactive),-0.87% (inactive),94.4,93.5,-5.39% (inactive),-2.13% (inactive)
CC1=C(C(=O)OCCOC(C)C)C(c2cc3c(cc2Br)OCO3)C2=C(CCCC2=O)N1 (stereo not given),102,111% (inactive),102% (inactive),86.2% (inactive),80.8% (inactive),1.89% (inactive),78.9,80.8,-2.8% (inactive),6.07% (inactive)
CC(=O)N1C(=O)N(C)C2C1N(C(C)=O)C(=O)N2C (stereo not given),125,104% (inactive),125% (inactive),92.4% (inactive),93.5% (inactive),-1.64% (inactive),95.1,93.5,-1.18% (inactive),-6.45% (inactive)
